From PubChem BioAssay
Results filed as inconclusive are left out. Calls of active or inactive are those of the source.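 The calls were made as follows, unless noted: active = viability at or below 27.92% in each of two runs, the all-compound median minus 4 SD; inconclusive = no clear call, values can overlap the other calls; inactive = the rest.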

How the values were obtained:
[1] = S. cerevisiae growth inhibition in permissive medium (OD615), pilot counter-assay for S. cerevisiae lifespan shortening project, permissive growth control (AID 705;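 active = growth inhibition above 25% in both replicates, a cutoff set 3 SD above the mean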); settings: OD615, 24 h, at 10 µM, stronger effect = higher value
Outline: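 System: Engineered DeaD yeast | Buffer or medium: SC raffinose/galactose permissive medium | Doses: 10 µM single dose, 0.25% DMSO | Times: 24 h exposure, 30 °C | Measured by: OD615 turbidity read | Read-out: Yeast growth inhibition indicated by reduced 24 h OD615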

[2] = S. cerevisiae growth inhibition in restrictive medium, OD615, pilot screen, restrictive growth control, yeast lifespan reduction project (AID 706;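 active = growth inhibition above a set limit, 3 SD over mean compound inhibition, in both replicates, cut at about 43% in these data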;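 also: modified DeaD lifespan yeast strain shifted to restrictive glucose medium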); settings: OD615, 48 h, at 10 µM, stronger effect = higher value
Outline: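 Assay system: engineered S. cerevisiae DeaD strain; Buffer or medium: CSMM-D glucose medium; Dosing: 10 µM compound, 0.25% DMSO; Times: cell pre-growth 4 h, compound exposure 48 h, 30 °C; Detection: absorbance (optical density) measured at 615 nm.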

[3] = doxorubicin toxicity protection in MRP-1 cells – H69AR cells, CellTiter-Glo, duplicate, MRP-1 activator project, pilot screen (AID 807;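 active = viability increase at or above a cutoff of the median across tested compounds plus 3 SD, cut at about 8.5% in these data, passing the limit was not always enough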;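 also: compound pretreatment 18-22 h then 72 h combined with doxorubicin; 0% = doxorubicin alone and 100% = vehicle without doxorubicin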); settings: H69AR viability with doxorubicin, CellTiter-Glo luminescence; at 10 µM; stronger effect = higher value
[4] = viability of HCT116 without oncogenic beta-catenin – human colon tumor cells, pilot screen (AID 823;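 active = cell viability at or below a set limit in both duplicate runs, the limit being the all-compound median minus 4 SD, cut at about 23% in these data, passing the limit was not always enough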;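 also: 0% = wells killed by 20 µM Hyamine and 100% = untreated DMSO cell wells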); settings: HCT116 beta-catenin knockout viability, CellTiter-Glo, 60 h; at 10 µM; stronger effect = lower value
[5] = viability of PTEN-null HCT116 cells – cell-based, HCT116 clonal line, CellTiter-Glo, pilot screen (AID 824); settings: HCT116 PTEN-deleted viability, 60 h, at 10 µM, stronger effect = lower value;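 also: 0% = 20 µM Hyamine control and 100% = vehicle cell control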
[6] = RAM pathway blockade in budding yeast – dse1pr::URA3 reporter, 5-FOA selection, pilot screen (AID 869;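 active = inhibition over a set limit, the all-compound mean plus 3 SD, in both replicate runs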;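 also: 0% = DMSO wells with no growth and 100% = 10 µM 1-NA-PP1 with full growth; RAM network block rescues cells from 5-FOA so hits raise OD615 growth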); settings: S. cerevisiae dse1pr::URA3 5-FOA growth, OD615, 2 d; at 10 µM; stronger effect = higher value; strain carries analog-sensitive mutant Cbk1 kinase
[7] = RAM signaling pathway blockade in yeast – S. cerevisiae, Pdr1DBD-CYC8 efflux-inhibited sensitized strain, primary screen (AID 1298;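 active = RAM network inhibition above 8.4% in each of two replicates, 3 SD over the compound average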;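 also: 0% = DMSO untreated cells without growth and 100% = 10 µM 1-NA-PP1 full growth; higher means more yeast growth rescued from 5-FOA killing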); settings: S. cerevisiae cbk1-as DSE1-URA3 strain, 5-FOA growth OD615, 2 d; at 50 µM; stronger effect = higher value

CCCCC(=O)Nc1nc2ccc3nc(C)sc3c2s1
inactive: growth inhibition [1] -25.8% | growth inhibition [2] -2.65% | viability increase [3] -0.78% | viability [4] 81.3% | viability [5] 87.2% | inhibition [6] 2.27% | RAM network inhibition [7] 0.32%

CC(=O)Nc1nc2c(F)cccc2s1
inactive: growth inhibition [1] -14.9% | growth inhibition [2] -3% | viability increase [3] -2.43% | viability [4] 96.5% | viability [5] 91.2% | inhibition [6] 1.6% | RAM network inhibition [7] 7.94%

Cc1cc(C)nc(SCCn2c(N3CCC(C)CC3)nc3c2c(=O)n(C)c(=O)n3C)n1
inactive: growth inhibition [1] -3.83% | growth inhibition [2] 0.625% | viability increase [3] 1.09% | viability [4] 99.9% | viability [5] 97.3% | inhibition [6] 1.71% | RAM network inhibition [7] 1.91%

Cc1ncc(CO)c2cc(S(=O)(=O)c3ccc(F)cc3)c(=O)oc12
inactive: growth inhibition [1] -11.8% | growth inhibition [2] -4.46% | viability increase [3] -0.48% | viability [4] 104% | viability [5] 96.7% | inhibition [6] 0.14% | RAM network inhibition [7] 1.42%

CC1(C)CC(=O)c2sc(NC(=O)C3CC3)nc2C1
inactive: growth inhibition [1] -1.12% | growth inhibition [2] -10.6% | viability increase [3] 1.37% | viability [4] 104% | viability [5] 106% | inhibition [6] 1.47% | RAM network inhibition [7] 1.56%

O=C(NCc1ccco1)C1c2ccccc2Oc2ccccc21
inactive: growth inhibition [1] -6.75% | growth inhibition [2] 6.04% | viability increase [3] -5.24% | viability [4] 83.8% | viability [5] 88.4% | inhibition [6] 0.12% | RAM network inhibition [7] 3.94%

CCOCCCNC(=O)c1cc2c(=O)n3cccc(C)c3nc2n1C
active: viability [4] 19% | viability [5] 24.4%
inactive: growth inhibition [1] -19.1% | growth inhibition [2] -15.2% | viability increase [3] -5.27% | inhibition [6] 2.11% | RAM network inhibition [7] 2.32%

CCCn1c(C(O)c2ccc3c(c2)OCO3)nc2ccccc21 (configuration not stated)
inactive: growth inhibition [1] 1.37% | growth inhibition [2] -13.8% | viability increase [3] 0.23% | viability [4] 100% | viability [5] 102% | inhibition [6] 2.31% | RAM network inhibition [7] 0.88%

COc1ccc(CCNc2oc(-c3ccc(C)cc3)nc2C#N)cc1OC
inactive: growth inhibition [1] -10.8% | growth inhibition [2] -13.3% | viability increase [3] -0.33% | viability [4] 95.8% | viability [5] 104% | inhibition [6] 0.67% | RAM network inhibition [7] -0.47%

CCN1C(=O)CS/C1=N\c1nccs1
inactive: growth inhibition [1] 1.12% | growth inhibition [2] 1.68% | viability increase [3] 0.86% | viability [4] 105% | viability [5] 105% | inhibition [6] 1.64% | RAM network inhibition [7] -1.23%

CCN(CC)C(=O)c1cc2c(=O)n3ccccc3nc2s1
inactive: growth inhibition [1] -4.75% | growth inhibition [2] -3.33% | viability increase [3] -3.66% | viability [4] 93.7% | viability [5] 96.2% | inhibition [6] 1.94% | RAM network inhibition [7] 0.68%

CC(C)C(NC(=O)C12CC3CC(CC(C3)C1)C2)C(=O)NC1=NCCS1 (configuration not stated)
inactive: growth inhibition [1] -6.21% | growth inhibition [2] 7.3% | viability increase [3] -3.97% | viability [4] 88% | viability [5] 89.2% | inhibition [6] 2.41% | RAM network inhibition [7] 4.34%

Cc1cccc(N(C)S(=O)(=O)c2cccc3nsnc23)c1
inactive: growth inhibition [1] -12% | growth inhibition [2] -17.9% | viability increase [3] -4.32% | viability [4] 92.5% | viability [5] 89% | inhibition [6] 0.325% | RAM network inhibition [7] 4.78%

CCOC(=O)c1c(NC(=O)CN2CCCCC2)sc2c1CCCC2O (configuration not stated)
inactive: growth inhibition [1] -10.4% | growth inhibition [2] -0.48% | viability increase [3] -4.26% | viability [4] 70.3% | viability [5] 65.2% | inhibition [6] -0.195% | RAM network inhibition [7] 4.1%

CCC(=O)Nc1cccc(NC(=O)c2cc3ccccc3o2)c1
inactive: growth inhibition [1] -10.9% | growth inhibition [2] -9.17% | viability increase [3] -1.82% | viability [4] 93.8% | viability [5] 90.2% | inhibition [6] 1.2% | RAM network inhibition [7] 5.21%

CCOC(=O)N1CCc2c(sc(NC(=O)c3ccc(S(=O)(=O)N4CCCC4)cc3)c2C#N)C1
inactive: growth inhibition [1] -3.65% | growth inhibition [2] -5.41% | viability increase [3] -1.2% | viability [4] 99.1% | viability [5] 85% | inhibition [6] 2.04% | RAM network inhibition [7] 5.32%

CC1(C)CC(=O)C=C(NCCCNC2CCCCC2)C1
inactive: growth inhibition [1] -9.9% | growth inhibition [2] -7.88% | viability increase [3] -2.17% | viability [4] 96.5% | viability [5] 93% | inhibition [6] 0.125% | RAM network inhibition [7] 1.72%

CCOC(=O)C1CCCN(C(=O)C2CCN(c3nnc(-n4cccc4)s3)CC2)C1 (configuration not stated)
inactive: growth inhibition [1] 5.27% | growth inhibition [2] 2.6% | viability increase [3] -2.17% | viability [4] 98.5% | viability [5] 90.8% | inhibition [6] 1.1% | RAM network inhibition [7] 2.55%

COc1ccc(C(=O)/C=C/N2CCCCC2)cc1OC
inactive: viability increase [3] -4.55% | viability [4] 77.8% | viability [5] 86.6% | inhibition [6] 0.145% | RAM network inhibition [7] -1.38%
active: growth inhibition [1] 53.1% | growth inhibition [2] 74.3%

CCOC(=O)N1CCN(C(=O)c2oc3ccc(S(=O)(=O)N4CCCCCC4)cc3c2C)CC1
inactive: growth inhibition [1] -9.38% | growth inhibition [2] -0.595% | viability increase [3] -4.29% | viability [4] 59.3% | viability [5] 71.1% | inhibition [6] -0.805% | RAM network inhibition [7] 1.63%

COc1ccc(NS(=O)(=O)c2ccc3c(c2)oc(=O)n3C)c(OC)c1
inactive: growth inhibition [1] -16.1% | growth inhibition [2] -28.2% | viability increase [3] 0.13% | viability [4] 104% | viability [5] 91.5% | inhibition [6] 1.07% | RAM network inhibition [7] 9.99%

O=C1c2ccccc2C(=O)N1CCCc1nc2ccccc2c(=O)n1-c1cccnc1
inactive: growth inhibition [1] -1.63% | growth inhibition [2] 7.23% | viability increase [3] -3.29% | viability [4] 93.1% | viability [5] 90.8% | inhibition [6] 2.07% | RAM network inhibition [7] 2.78%

COc1cccc(-c2nn(C)c3sc(C(=O)NCc4ccc5c(c4)OCO5)cc23)c1
inactive: growth inhibition [1] 2.61% | growth inhibition [2] 9.31% | viability increase [3] -2.08% | viability [4] 92.6% | viability [5] 82.7% | inhibition [6] 4.3% | RAM network inhibition [7] 12.7%

COc1ccc(-c2nc(CS(=O)CC(=O)NCc3ccco3)c(C)o2)cc1OC (configuration not stated)
inactive: growth inhibition [1] 1.38% | growth inhibition [2] -5.82% | viability increase [3] -4.57% | viability [4] 83.4% | viability [5] 84.6% | inhibition [6] 0.205% | RAM network inhibition [7] 4.18%

CCN(CC)CCOc1ccc(Br)cc1
inactive: growth inhibition [1] -12.9% | growth inhibition [2] -12.2% | viability increase [3] -0.72% | viability [4] 90.1% | viability [5] 103% | inhibition [6] 1.24% | RAM network inhibition [7] 1.1%

Cc1ccc(CNC(=O)CCCNS(=O)(=O)c2cccc3nonc23)cc1
inactive: growth inhibition [1] -4.66% | growth inhibition [2] 0.525% | viability increase [3] -1.25% | viability [4] 101% | viability [5] 101% | inhibition [6] -0.185% | RAM network inhibition [7] 3%

CCOC(=O)CSC1=C(C#N)C(c2ccccc2Cl)C(C(=O)OC)C(=O)N1 (configuration not stated)
inactive: growth inhibition [1] -8.45% | growth inhibition [2] -0.68% | viability increase [3] -0.9% | viability [4] 90.3% | viability [5] 91.8% | inhibition [6] 0.14% | RAM network inhibition [7] 2.05%

COc1ccc(C2N(c3cccc(Cl)c3)C(=O)C3CCCN32)cc1 (configuration not stated)
inactive: growth inhibition [1] 6.5% | growth inhibition [2] 6.72% | viability increase [3] -2.85% | viability [4] 102% | viability [5] 98.1% | inhibition [6] 0.115% | RAM network inhibition [7] -1.65%

COc1ccc(CNC(=O)c2cnc3scc(C)n3c2=O)cc1
inactive: growth inhibition [1] -13.9% | growth inhibition [2] -6.35% | viability increase [3] 3.79% | viability [4] 102% | viability [5] 93.8% | inhibition [6] 0.925% | RAM network inhibition [7] 11.9%

Cc1ccc(C)c(-n2nnnc2SCC(=O)Nc2cccc(-c3nnc4n3CCCCC4)c2)c1
active: growth inhibition [2] 54.4%
inactive: growth inhibition [1] 12.3% | viability increase [3] -0.74% | viability [4] 97.7% | viability [5] 90.9% | inhibition [6] 1.77% | RAM network inhibition [7] 6.57%

Cc1cc(C)nc(SCSc2nc(C)cc(C)n2)n1
inactive: growth inhibition [1] 0.095% | growth inhibition [2] 5.64% | viability increase [3] -2.17% | viability [4] 104% | viability [5] 103% | inhibition [6] 1.23% | RAM network inhibition [7] 5.29%

CCOC(=O)C1CCCN(C(=O)C2CCCN(S(=O)(=O)c3ccc4c(c3)oc(=O)n4C)C2)C1 (configuration not stated)
inactive: growth inhibition [1] -4.01% | growth inhibition [2] -0.98% | viability increase [3] 0.99% | viability [4] 92.2% | viability [5] 94.5% | inhibition [6] 0.445% | RAM network inhibition [7] -0.53%

CCOC(=O)Cn1c(CN2CCOCC2)nc2c1c(=O)n(C)c(=O)n2C
inactive: growth inhibition [1] -1.92% | growth inhibition [2] -5.31% | viability increase [3] 1.26% | viability [4] 107% | viability [5] 103% | inhibition [6] 1.72% | RAM network inhibition [7] 2.19%

Nc1c(S(=O)(=O)c2ccccc2)c2nc3ccccc3nc2n1Cc1ccco1
inactive: growth inhibition [1] -25.5% | growth inhibition [2] -16.2% | viability increase [3] -3.97% | viability [4] 78.8% | viability [5] 73.8% | inhibition [6] 2.83% | RAM network inhibition [7] 7.51%

C=CCc1cc(/C=N/n2cnnc2)cc(OCC)c1O
inactive: growth inhibition [1] -10.7% | growth inhibition [2] -1.86% | viability increase [3] -2.46% | viability [4] 102% | viability [5] 94.7% | inhibition [6] 0.925% | RAM network inhibition [7] 0.6%

O=C(Cn1c(=O)oc2ccccc21)N1CCN(c2ccc(N3CCOCC3)nn2)CC1
inactive: growth inhibition [1] -0.78% | growth inhibition [2] -14% | viability increase [3] -2.65% | viability [4] 101% | viability [5] 101% | inhibition [6] 1.31% | RAM network inhibition [7] 2.63%
